pEC50: −log10 of the molar value.

Common to all, as to type: cell-based
One assay addresses T1, human FPR1 (Homo sapiens, UniProt P21462).
T1 sequence (P21462 1-350): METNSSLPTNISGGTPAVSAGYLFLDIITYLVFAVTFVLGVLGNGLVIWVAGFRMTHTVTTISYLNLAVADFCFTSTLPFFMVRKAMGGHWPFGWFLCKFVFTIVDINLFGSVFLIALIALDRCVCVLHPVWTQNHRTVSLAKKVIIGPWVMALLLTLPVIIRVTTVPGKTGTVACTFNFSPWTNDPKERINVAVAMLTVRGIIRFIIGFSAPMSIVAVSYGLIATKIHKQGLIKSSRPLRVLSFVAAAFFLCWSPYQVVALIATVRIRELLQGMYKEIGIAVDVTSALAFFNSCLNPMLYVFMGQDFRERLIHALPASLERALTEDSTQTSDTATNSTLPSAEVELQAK
As to the kind of experiment: Ca2+ mobilization in HL-60 cells transfected with FPR1. As to conditions: HL-60-FPR1 cells; for Ca2+ Mobilization Efficacy, FPR1: percent of the response induced by 5 nM fMLF; for pEC50: read-out: Ca2+ Mobilization EC50, FPR1, mean of three independent experiments, N.A. = no activity, limits efficacy > 20 % and EC50 < 50 μM. Summed up:
(§1)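 Stably transfected HL-60 cells were grown in RPMI 1640 with 10% heat-inactivated FCS, 10 mM HEPES and G418 (1 mg/mL). Cells were loaded with Fluo-4 AM (1.25 μg/mL final) for 30 min at 37 °C in the dark, then resuspended in HBSS with Ca²⁺/Mg²⁺ at 2 × 10⁵ cells/well. Fluorescence (ex 485/em 538 nm) was read every 5 s for 240 s at room temperature after compound addition. Peak change over baseline was set against 5 nM fMLF (FPR1) or 5 nM WKYMVm (FPR2, FPR3) as 100%. Curves had 5–6 points, from three independent experiments.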
For orientation: Calcium flux is commonly read through the fluorescence of an indicator in the cells.

The target of the next assay is T2, human FPR2 (Homo sapiens, UniProt P25090).
T2 sequence (P25090 1-351): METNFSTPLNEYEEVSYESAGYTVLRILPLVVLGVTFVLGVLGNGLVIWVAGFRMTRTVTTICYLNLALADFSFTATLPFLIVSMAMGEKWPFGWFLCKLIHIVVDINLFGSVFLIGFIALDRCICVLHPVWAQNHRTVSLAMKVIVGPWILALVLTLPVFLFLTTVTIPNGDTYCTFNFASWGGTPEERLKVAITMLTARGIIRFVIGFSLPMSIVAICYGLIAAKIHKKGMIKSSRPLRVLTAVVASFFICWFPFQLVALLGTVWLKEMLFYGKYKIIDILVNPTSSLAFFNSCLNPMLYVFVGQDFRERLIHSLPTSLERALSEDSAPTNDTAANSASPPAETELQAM
As to the kind of experiment: Ca2+ mobilization in HL-60 cells transfected with FPR2. Particulars: HL-60-FPR2 cells; for Ca2+ Mobilization Efficacy, FPR2: percent of the response induced by 5 nM WKYMVm; for pEC50: read-out: Ca2+ Mobilization EC50, FPR2, mean of three independent experiments, N.A. = no activity, limits efficacy > 20 % and EC50 < 50 μM. Summed up: as §1

The target of another assay is T3, human FPR3 (Homo sapiens, UniProt P25089).
T3 sequence (P25089 1-353): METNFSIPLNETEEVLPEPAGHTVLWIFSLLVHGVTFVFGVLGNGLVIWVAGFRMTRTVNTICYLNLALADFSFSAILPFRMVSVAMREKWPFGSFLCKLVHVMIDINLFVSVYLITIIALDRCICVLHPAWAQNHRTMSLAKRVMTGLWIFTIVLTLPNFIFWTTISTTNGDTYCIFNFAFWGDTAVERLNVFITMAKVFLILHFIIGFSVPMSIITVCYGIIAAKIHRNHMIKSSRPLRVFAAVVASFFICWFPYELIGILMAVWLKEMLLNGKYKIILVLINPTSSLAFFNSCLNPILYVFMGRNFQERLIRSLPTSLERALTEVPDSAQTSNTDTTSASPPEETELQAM
Description: Ca2+ mobilization in HL-60 cells transfected with FPR3. As to conditions: HL-60-FPR3 cells; for Ca2+ Mobilization Efficacy, FPR3: percent of the response induced by 5 nM WKYMVm; for pEC50: read-out: Ca2+ Mobilization EC50, FPR3, mean of three independent experiments, N.A. = no activity, limits efficacy > 20 % and EC50 < 50 μM. Summed up:
as §1

As usually defined, the pEC50 is the EC50 on a negative log10 scale, so that one unit is a factor of ten. Consider `CC1CC(c2ccccc2)=NN(CC(=O)Nc2ccc(Br)cc2)C1=O` (racemic) [(±)-4a, (±)-N-(4-Bromophenyl)-2-[5-methyl-6-oxo-3-phenyl-5,6-dihydropyridazin-1(4H)-yl]acetamide], for which, on human FPR1, the “Ca2+ Mobilization Efficacy, FPR1” value came to 55% and the pEC50 was 4.63. Further, on human FPR2, the “Ca2+ Mobilization Efficacy, FPR2” value worked out at 65% and the pEC50 is 5.15.
On to `Cc1cc(-c2ccccc2)nn(CC(=O)Nc2ccc(Br)cc2)c1=O` [8a, N-(4-Bromophenyl)-2-[5-methyl-6-oxo-3-phenylpyridazin-1(6H)-yl]acetamide], for which the “Ca2+ Mobilization Efficacy, FPR1” value at human FPR1 is 50%. Besides, at human FPR2, the “Ca2+ Mobilization Efficacy, FPR2” value turned out to be 45%.
For the compound `C[C@@H]1CC(c2ccccc2)=NN(CC(=O)Nc2ccc(Br)cc2)C1=O` [R-(+)-4a, R-(+)-N-(4-Bromophenyl)-2-[5-methyl-6-oxo-3-phenyl-5,6-dihydropyridazin-1(4H)-yl] acetamide], on human FPR1, the “Ca2+ Mobilization Efficacy, FPR1” value came out at 80% and the pEC50 was 4.61. In addition, on human FPR2, the “Ca2+ Mobilization Efficacy, FPR2” value worked out at 85% and the pEC50 was 5.00. For the same compound, on human FPR3, the “Ca2+ Mobilization Efficacy, FPR3” value stood at 40% and the pEC50 was 5.15.
On to `C[C@H]1CC(c2ccccc2)=NN(CC(=O)Nc2ccc(Br)cc2)C1=O` [S-(-)-4a, S-(-)-N-(4-Bromophenyl)-2-[5-methyl-6-oxo-3-phenyl-5,6-dihydropyridazin-1(4H)-yl] acetamide], for which, on human FPR1, the “Ca2+ Mobilization Efficacy, FPR1” value was 75% and the pEC50 was 4.71. On human FPR2, the “Ca2+ Mobilization Efficacy, FPR2” value worked out at 95% and the pEC50 was 4.97. Besides, on human FPR3, the “Ca2+ Mobilization Efficacy, FPR3” value was 40% and the pEC50 is 5.08.

The values are drawn from PMC4299864 (Chirality, 2013).
